Measured values taken from ChEMBL document CHEMBL1159121, “Synthesis, in vitro structure-activity relationship, and in vivo studies of 2-arylthiazolidine-4-carboxylic acid amides as anticancer agents” (Bioorg Med Chem, 2010).
pIC50: −log10 of the molar value.

Key:
[1] = Antiproliferative activity against mouse B16-F1 cells after 48 hrs by SRB assay; type: functional, cell-based; conditions: B16-F1, 48 h
Method in brief: (§1)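 Melanoma lines and control fibroblasts grown at 37 °C, 5% CO2, then exposed to a wide concentration range for 48 h in round-bottom 96-well plates. Fixed with 10% TCA, stained with SRB, protein read at 560 nm. IC50 (50% growth inhibition versus untreated) obtained by nonlinear regression.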

A-375 = assay: Antiproliferative activity against human A375 cells after 48 hrs by SRB assay; type: functional, cell-based; conditions: A-375, 48 h; method in brief: as §1
[2] = Antiproliferative activity against human WM164 cells after 48 hrs by SRB assay; type: functional, cell-based; conditions: WM164, 48 h; method in brief: as §1
[3] = Cytotoxicity against human fibroblasts after 48 hrs by SRB assay; type: cell-based; conditions: Fibroblast; method in brief: as §1
[4] = Selectivity ratio of IC50 for human fibroblasts to IC50 for human melanoma cells; type: ADME; conditions: human fibroblasts and human melanoma cells, read-out: Ratio IC50
DU-145 = assay: Antiproliferative activity against human DU145 cells after 96 hrs by SRB assay; type: functional, cell-based; conditions: DU-145, 96 h
Method in brief: (§2)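 Prostate lines in RPMI1640/10% FBS; RH7777 in DMEM/10% FBS. Cells TCA-fixed, stained with 0.4% SRB, absorbance read at 540 nm. IC50 from nonlinear regression of % survival against concentration.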

PC-3 = assay: Antiproliferative activity against human PC3 cells after 96 hrs by SRB assay; type: functional, cell-based; conditions: PC-3, 96 h
RH7777 [5] = assay: Cytotoxicity against rat RH7777 cells after 96 hrs by SRB assay; type: cell-based; conditions: RH7777, 96 h; method in brief: as §2
RH7777 [6] = assay: Selectivity ratio of IC50 for rat RH7777 cells to IC50 for human prostate cancer cells
Method in brief: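 Ratio of RH7777 IC50 to the mean IC50 over four prostate lines (DU 145, PC-3, LNCaP, PPC-1). Prostate lines grown in RPMI1640/10% FBS and RH7777 in DMEM/10% FBS. Read by SRB (0.4%) at 540 nm; IC50 by nonlinear regression.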

LNCaP = assay: Antiproliferative activity against human LNCAP cells after 96 hrs by SRB assay; type: functional, cell-based; method in brief: as §2
PPC-1 = assay: Antiproliferative activity against human PPC1 cells after 96 hrs by SRB assay; type: functional, cell-based; conditions: PPC-1, 96 h; method in brief: as §2

Compound | pIC50 [1] | pIC50 (A-375) | pIC50 [2] | pIC50 [3] | selectivity ratio [4] | pIC50 (DU-145) | pIC50 (PC-3) | pIC50 (RH7777 [5]) | Ratio IC50 (RH7777 [6]) | pIC50 (LNCaP) | pIC50 (PPC-1)
CCCCCC/C=C\CCCCCCCCNC(=O)[C@@H]1CSC(c2ccc(NC(C)=O)cc2)N1 (mixture of isomers) | 5.68 | 5.72 | 5.70 | 4.85 | 7 | 5.62 | 5.60 | 5.12 | 3.9 | 5.74 | 5.96
CCCCCCCCCCCCCCCCNC(=O)[C@@H]1CSC(c2cccc(NC(C)=O)c2)N1 (mixture of isomers) | 5.66 | 5.82 | 5.96 | 5.20 | 3.9 | 5.64 | 5.80 | 5.31 | 3.4 | 5.85 | 6.30
CC(=O)Nc1ccc(C2N[C@H](C(=O)Nc3ccc(-c4ccccc4)cc3)CS2)cc1 (mixture of isomers) | 5.24 | 5.21 | 5.39 | 4.48 | 6.3 | 5.30 | 5.12 | 5.02 | 2 | 5.46 | 5.54
CCCCCCCCC/C=C/CCCCCCCNC(=O)[C@@H]1CSC(c2ccc(OC)c(OC)c2)N1 (mixture of isomers) | 5.49 | 5.85 | 5.96 | 4.79 | 8.6 | 5.82 | 5.70 | 5.03 | 8.2 | 6.10 | 6.52
CCCCCCCCCCCCCCCCNC(=O)[C@@H]1CSC(c2ccc(NC(C)=O)cc2)N1C(C)=O (mixture of isomers) | 4.82 | 4.90 | 4.69 | 4.24 | 3.6 | 4.83 | 5.05 | 4.89 | 1.3 | 4.97 | 5.17
CCCCCCCCC/C=C\CCCCCCCNC(=O)[C@@H]1CSC(c2ccccc2)N1 (mixture of isomers) | 5.22 | 5.31 | 5.62 | 4.94 | 2.6 | 5.74 | 5.62 | 5.08 | 4.9 | 5.80 | 6.00
CCCCCCCCCCCCCCCCNC(=O)[C@@H]1CSC(c2cccc(OC)c2)N1 (mixture of isomers) | 5.52 | 5.74 | 5.92 | 5.60 | 1.3 | 5.96 | 6.00 | 5.44 | 5.1 | 6.30 | 6.70
CCCCCCCCCCCCCCCCCCNC(=O)[C@@H]1CSC(c2ccc(OC)c(OC)c2)N1 (mixture of isomers) | 4.84 | 5.16 | 5.57 | 4.69 | 2.5 | 5.26 | 5.39 | 4.93 | 3.7 | 5.62 | 6.05
CCCCCCCCCCCCCCCCNC(=O)[C@@H]1CSC(c2ccccc2OC)N1 (mixture of isomers) | 5.37 | 5.52 | 5.62 | 5.14 | 2.2 | 5.19 | 5.13 | 4.76 | 3.6 | 5.44 | 5.77
CCCCCCCCCCCCCCCCNC(=O)[C@@H]1CSC(c2ccc(NC(=O)CCl)cc2)N1 (mixture of isomers) | 4.03 | 4.69 | 5.24 | 4.60 | 0.6 | 6.15 | 6.05 | 5.03 | 9.4 | 5.70 | 6.40
CCCCCCCCC/C=C/CCCCCCCNC(=O)[C@@H]1CSC(c2cc(OC)c(OC)c(OC)c2)N1 (mixture of isomers) | 5.49 | 5.74 | 5.96 | 5.40 | 2 | 6.05 | 5.92 | 5.17 | 9.1 | 6.22 | 6.52
CCCCCCCCCCCCCCCCNC[C@@H]1CSC(c2ccc(NC(C)=O)cc2)N1 (mixture of isomers) | 4.92 | 4.84 | 5.49 | 4.07 | 8.6 | 5.33 | 5.35 | 5.10 | 1.9 | 5.33 | 5.62
CC(=O)Nc1ccc(C2N[C@H](C(=O)Nc3ccc4cc5ccccc5cc4c3)CS2)cc1 (mixture of isomers) | 5.25 | 5.51 | 5.85 | 4.87 | 4 | 6.05 | 6.10 | 5.59 | 2.5 | 5.77 | 6.15
CCCCCCCCCCCCCCCCCCNC(=O)[C@@H]1CSC(c2cc(OC)c(OC)c(OC)c2)N1 (mixture of isomers) | 5.23 | 5.34 | 5.52 | 5.33 | 1 | 5.39 | 5.31 | 4.85 | 4.8 | 5.80 | 6.00
CCCCCCCCC/C=C\CCCCCCCNC(=O)[C@@H]1CSC(c2ccc(OC)c(OC)c2)N1 (mixture of isomers) | 5.48 | 5.80 | 5.92 | 4.74 | 9 | 5.70 | 5.59 | 5.00 | 6.2 | 5.89 | 6.22
CCCCCCCCC#CCCCCCCCCCNC(=O)[C@@H]1CSC(c2ccc(NC(C)=O)cc2)N1 (mixture of isomers) | 5.80 | 5.57 | 5.89 | 5.15 | 3.8 | 5.74 | 5.68 | 5.18 | 4 | 5.70 | 6.15
